# Compound activity from PubChem.
# Many of the other results were omitted from the sample, so hits are more common in it than they were.
# Yeast growth inh: growth inhibitors of yeast BB579 in restrictive medium, primary screen, yeast lifespan-shortening project, S. cerevisiae; 140,000 compounds, 0.51% hits; AID 804, 2007; inhibition, % at 10 µM; OD615, 48 h;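 active = inhibition above a set limit, 3 SD over the mean compound inhibition, cut at about 44% in these data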
#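 Material: Saccharomyces cerevisiae DeaD strain BB579, replicative lifespan model yeast; buffer or medium: CSMM-D restrictive synthetic medium containing dextrose (glucose); compound: 10 µM single dose, DMSO 0.25%; timing: 48 h compound exposure at 30 °C after 4 h preincubation; signal: turbidity as optical density at 615 nm; benchmarks: positive control amphotericin B 10 µg/mL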
# PostGolgi ctrl: growth inhibition of yeast control strain, primary screen, counter-screen for post-Golgi transport modulator project. efflux-deficient yeast background strain, growth absorbance A615, 16 h. inhibition, % at 10 µM. 98,000 compounds, 5% hits
# PostGolgi yeast: phenotypic screen on post-Golgi transport, primary screen; post-Golgi transport phenotypic cell assay; inhibition, % at 10 µM; 98,000 compounds, 0.9% hits; AID 739, 2007;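 also: yeast cells grown in 1536-well plates; yeast grown about 18 h at 30C before absorbance read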
# Yeast lifespan up: compounds extending yeast replicative lifespan, primary screen, S. cerevisiae, OD615 | S. cerevisiae growth with nicotinamide; deaD strain in restrictive glucose medium | inhibition of the nicotinamide effect, % at 10 µM | 130,000 compounds, 0.68% hits;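 active = inhibition above a set limit, placed 3 SD over the median of all compounds, cut at about 26% in these data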;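 also: 0% = nicotinamide-treated wells and 100% = cells grown without nicotinamide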
#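 Measured by: optical density (absorbance) at 615 nm; System: modified budding yeast, DeaD strain; Medium: restrictive CSMM-D dextrose medium; Timing: 4 h preincubation then 48 h treatment at 30 °C.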
# Numbers without * were called inactive; · = no result given. Rule as the data show it, unless noted: active = inhibition above about 30%; inactive = the rest.
SMILES,Yeast growth inh,PostGolgi ctrl,PostGolgi yeast,Yeast lifespan up
CCOc1ccc2nc(NCCCNS(=O)(=O)c3ccc(C)cc3)c(C#N)cc2c1,1.2,·,·,·
COCCCNc1ccnc2c(Cl)cccc12,6.4,-4.0,30.8*,-3.8
Cc1ccc(OCCCn2c(CO)nc3ccccc32)cc1,-20.4,7.4,36.7*,-10.5
O=C(OCC(=O)N1CCN(C(=O)c2ccco2)CC1)c1cc(-c2ccc(F)cc2)nc2ccccc12,-32.3,73.2*,47.3*,-20.8
CCCCCc1ccc(S(=O)(=O)NCCc2ccncc2)cc1,-66.3,30.0,10.1,0.0
O=C(c1ccco1)n1nc(-c2ccccc2)nc1NCc1ccco1,-34.2,8.9,15.6,-2.8
COc1ccccc1NC(=S)N(Cc1ccco1)Cc1cc2cc(C)cc(C)c2[nH]c1=O,1.5,·,·,-3.2
O=C(CNC(=O)c1ccncc1)N/N=C/c1cc(Br)ccc1O,-54.2,·,·,12.4
N#Cc1c(NC(=O)CSc2nnc(-c3ccccc3O)n2-c2ccccc2)sc2c1CCCC2,-46.6,40.0*,24.4,-17.5
CCOC(=O)NC(Nc1ccc(S(N)(=O)=O)cc1)(C(=O)OCC)C(F)(F)F (configuration not stated),-14.9,-0.4,31.6*,-12.9
Cc1ccc(-c2nnc(-n3nc(C)cc3C)c3ccccc23)cc1,-38.0,·,·,7.6
Cc1cc(-c2ccccc2)nc(Oc2ccc(C(C)(C)C)cc2)c1S(C)(=O)=O,-5.2,63.4*,6.9,4.8
O=C(OCn1ncc(Br)c(Br)c1=O)c1ccccc1Cl,72.8*,34.3*,107.5*,23.0
COC(=O)C1=C(C(=O)OC)SC(=C2C(=S)C(C)(C)N(C(=O)C3CC3)c3ccccc32)S1,-50.7,8.8,-6.1,0.6
Oc1oc(-c2ccccc2)nc1C=Nc1cccc2ccccc12,-10.6,39.9*,12.4,-17.7
Cc1ccc(Sc2ccc(/C=N/O)cc2[N+](=O)[O-])cc1,-70.2,30.9*,-3.5,7.3
CC(c1ccco1)N(C(=O)c1ccccc1NS(=O)(=O)c1cccc([N+](=O)[O-])c1)c1ccccn1 (configuration not stated),-20.5,·,·,33.6*
Cc1ccc(Cl)cc1NC(=O)COC(=O)CC1CC2CCC1C2 (configuration not stated),-66.4,-1.0,19.4,-5.7
C=CCn1c(SCC(=O)N2CCc3ccccc3C2)nc2sc(C)cc2c1=O,-29.1,49.9*,0.3,-8.4
Brc1ccccc1Cn1c(-c2cscn2)nc2ccccc21,-60.3,53.8*,5.7,-0.3
CCOC(=O)c1cc(-c2ccc(C)cc2)n(CCC(=O)N2CCN(c3ccccn3)CC2)c1C,0.5,·,·,7.1
CCCOc1ccc(C(=O)NCc2cccnc2)cc1,-32.1,32.2*,5.8,-21.1
Cc1cc(C)cc(Oc2nc(-c3ccccc3)cc(C)c2S(C)(=O)=O)c1,10.5,45.1*,0.3,-7.4
N#C/C(=C\c1cccnc1)C(=O)NC1CCCCC1,-17.7,·,·,32.5*
COC(=O)C1=C(C(=O)OC)SC(=C2C(=S)C(C)(C)N(C(=O)C(C)C)c3ccccc32)S1,-24.1,7.8,-2.3,34.8*
SMILES,Yeast growth inh,PostGolgi ctrl,PostGolgi yeast,Yeast lifespan up
N#C/C(=C\c1ccc(Sc2ccccc2)o1)c1nc2ccccc2[nH]1,-69.0,·,·,2.1
O=C(OCCNc1ncc(C(F)(F)F)cc1Cl)c1ccc(S(=O)(=O)N2CCOCC2)cc1,-58.9,24.6,-2.2,-8.6
Nc1c(C(=O)NCc2ccc(F)cc2)c2nc3ccccc3nc2n1CCCN1CCOCC1,-69.1,73.2*,100.9*,-27.5
CC(C)(C)c1ccc(OCc2ccc(C(=O)N/N=C3\CC4CC=CC34)cc2)cc1 (configuration not stated),-18.9,·,·,-3.2
c1ccc(-c2oc3ncnc(NCCCN4CCOCC4)c3c2-c2ccccc2)cc1,-3.1,66.9*,14.6,-22.1
Cc1cc(C)c(C)c(S(=O)(=O)N2C(=S)NC(=O)C2C(C)C)c1C (configuration not stated),-19.2,43.9*,7.5,7.4
CCOC(=O)CCSc1nnc(-c2cccnc2)n1-c1ccccc1OC,-31.9,6.2,-4.1,-3.1
O=C(OCn1ncc(Br)c(Br)c1=O)c1ccc(F)cc1,91.2*,46.3*,106.7*,-11.4
CC(C)(C)C1CCc2[nH]nc(C(=O)O)c2C1 (configuration not stated),-32.9,-7.6,-3.5,62.0*
Cc1ccc(OCc2ccc(C(=O)Nc3nc4ccccc4n3C)o2)c([N+](=O)[O-])c1,-19.1,·,·,-3.5
CCCCS(=O)(=O)/C=C\C=C/S(=O)(=O)CCCC,-51.0,27.1,94.1*,14.5
CC(c1ccco1)N(C(=O)c1ccccc1NS(=O)(=O)c1ccc(Cl)cc1)c1ccccn1 (configuration not stated),-29.1,·,·,21.9
CSc1nc2ccc(S(=O)(=O)N3CCCCC3)cc2s1,-29.4,3.2,-0.9,-0.1
Cc1nc(SCc2nc3ccccc3[nH]2)c2oc3ccccc3c2n1,4.6,37.6*,3.5,-22.1
Cc1nc(SCC(=O)OCc2ccccc2)c2c(=O)n(C)c(=O)n(C)c2n1,-61.4,22.5,-1.1,-2.1
O=c1c2[nH]c3ccccc3c2ncn1Cc1ccncc1,-15.4,9.6,-4.3,-8.8
Cc1csc(SCC(=O)Nc2sc3c(c2C#N)CCC3)n1,-22.5,32.4*,28.7,-8.8
N/N=c1\sc2ccccc2n1-c1ccccc1,-44.5,30.1*,-23.5,-11.0
CCCOC(=O)c1ccc(Oc2cn[nH]c2-c2ccc(OCC)cc2O)cc1,63.8*,0.0,2.2,-26.1
O=C(COc1ncnc2sccc12)N1CCc2ccccc2C1,-6.2,-1.4,3.6,15.6
Cc1cc(C)cc(OCCCOc2cccc3cccnc23)c1,31.8,62.4*,-3.6,-13.6
C/C(=N\NC(=O)C1CC1)c1cccs1,-51.5,·,·,27.2*
CCC(=O)Nc1c(C#N)c2nc3ccccc3nc2n1-c1ccccc1C,-52.3,6.3,3.4,-3.4
N#Cc1c(SCC(N)=O)nc(-c2ccccc2)c2c1CCCC2,-55.2,17.2,-20.6,-7.2
Cc1cc2n(n1)C(c1cn(-c3ccccc3)nc1C)Nc1ccccc1-2 (configuration not stated),-57.2,14.5,-2.8,-9.4
CC(C(=O)NCc1ccc2c(c1)OCO2)N1c2cccc3cccc(c23)S1(=O)=O (configuration not stated),-66.3,17.9,-6.5,-17.1
O=C(Nc1ccccc1N1CCOCC1)c1ccccc1NS(=O)(=O)c1ccc(F)c(F)c1,-14.2,14.6,3.7,17.1
CN(CC(=O)Nc1ccc(Cl)cc1)c1ccc(S(=O)(=O)N2CCCCC2)cc1[N+](=O)[O-],-33.6,·,·,13.3
CCSc1nccc(-c2nn(-c3ccc(C)cc3)ccc2=O)n1,-81.6,15.4,-4.8,-12.8
